Experimental findings from the RNAGym collection of RNA variant scans (doi:10.1126/science.aae0568) are described below.

The chains are these.
B1: tRNA (parent)
chain: GUUCCGUUGGCGUAAUGGUAACGCGUCUCCCUCCUAAGGAGAAGACUGCGGGUUCGAGUCCCGUACGGAACG

Variants at the floor of the assay were thinned out.

The variants in this data set derive from B1. The data set can be described thus: yeast fitness relative to wild type (ratio to wild type); higher = fitter; tRNA-Arg(CCU), competitive growth, 37 C, YPD. The method in brief: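 For this measurement, the tRNA-Arg(CCU) gene was varied by chemical synthesis at a 3% per-site mutation rate across 69 sites, and each variant was placed at the native genomic locus in Saccharomyces cerevisiae. The pooled strains went through a 24-hour competition in YPD at 37°C in six parallel replicates, with amplicons from start and end populations read by 100-nucleotide paired-end sequencing. Darwinian fitness relative to wild type followed from the change in each genotype's frequency. Genotypes needed ≥ 100 starting reads, and estimates < 0.5 were set to 0.5.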
Take C4U C30A C61U: the yeast fitness came to 0.812. Turning to A20C G39C, the yeast fitness was found to be 0.723.

On to U26A C31A A42G C55G A57C, for which the yeast fitness is not above 0.5. To U8A G10C C11U C24U A42C U47C G68C belongs not above 0.5; to U7C C33G A40G, not above 0.5. Then U3C A15C A65C, with not above 0.5; and A21U A40C A42U C49U G50C G63A C66U, with not above 0.5; and G6A C11U A21C U28A C62U, with not above 0.5.

With G10A A21C C24A C66A, the yeast fitness was not above 0.5. As to G9C C11A A40C A70U, the yeast fitness turned out to be 0.704. Turning to G44A A57U C66U, the yeast fitness was determined as 0.547.

For the variant U2G U7G U16C C24U C34U G50A U54C A65U, the yeast fitness is not above 0.5. To C5U A21U C30G G52A A70U belongs 0.534. C30G C46U A65C: the yeast fitness is not above 0.5. With U3A C11A C33U, the yeast fitness was found to be 0.502. Consider C29G G38A G44A C46U C62G, for which the yeast fitness is not above 0.5. Take G6A A14G G23A C24G G44A: the yeast fitness was not above 0.5. U32C A37C G38A G63A: the yeast fitness worked out at 0.533. To C11A G38U C66A belongs not above 0.5; to U8C G10A G51A G58A, not above 0.5; to A14U G41C, 0.565.

For G10A C29U A57C, the yeast fitness was not above 0.5.

Turning to U16G C31G C55U C61A C66U, the yeast fitness is not above 0.5.

As to C11G A21C G56A, the yeast fitness was not above 0.5. Take U7C A14C A65G A70C: the yeast fitness was not above 0.5.

For C5G A20G A40G G44A C46G C60G C61U G63A, the yeast fitness was not above 0.5. To G10A G17A belongs 0.556. Then C27A C61G C66U A69U, with not above 0.5. Regarding A43C A70G, the yeast fitness is 1.05. Take U8C C55U G58A: the yeast fitness was not above 0.5.

With C5U A21U C29U C30G A70U, the yeast fitness stood at 0.543.

In the case of C5G A20U A57U, the yeast fitness is not above 0.5. As for U35A U47C C61G, the yeast fitness was not above 0.5. Take C11A A69U: the yeast fitness came to 0.734. Turning to U2A A57U A65U, the yeast fitness was not above 0.5.

Consider A14U A21C, for which the yeast fitness came out at 0.705. Then C5U U8C A20G C30A A57U C61U, with not above 0.5. On to C27G A43C C60G, for which the yeast fitness is not above 0.5.

In the case of C4G C5A U28G, the yeast fitness was not above 0.5. Regarding A40U G58C, the yeast fitness was 0.945.

Regarding U8A C34G A65U C66A, the yeast fitness is not above 0.5. As for G6A G44A G56A, the yeast fitness stood at 0.649.

On to C30A A36U G38C G39A C66A, for which the yeast fitness was not above 0.5. For the variant A15G U35C A36G A37G C61G G67C, the yeast fitness was not above 0.5. As to U19A C27A C46A, the yeast fitness was 0.506. To C4U G12A C31A A42U belongs not above 0.5; to G17C G50C, 0.536; to U28A C30U A57G, 0.651. As for A15U G39A, the yeast fitness stood at 0.667. With U13A A14C C22A, the yeast fitness is not above 0.5. As for U3A G12C A21C A36C C49U A70U, the yeast fitness is not above 0.5. For the variant U2A U13C G38A, the yeast fitness is not above 0.5. With C11U A69C, the yeast fitness amounted to 0.905.

For the variant G10C A42U C46G, the yeast fitness was not above 0.5. In the case of C34A U47C G51A, the yeast fitness amounted to 0.53. Regarding U8C A21U C30G G58C, the yeast fitness is not above 0.5. As to G23C U28G A42C G52C, the yeast fitness was not above 0.5. Then A36U A45U C46A G68A, with not above 0.5. Take G6A G18C C49U C61G: the yeast fitness was not above 0.5. In the case of A21G C29U G38C, the yeast fitness stood at 0.814. Take C27G C30U G56A: the yeast fitness was not above 0.5.

Turning to G41C A42G A70G, the yeast fitness worked out at 0.593. Consider G9C U16A C24U C30U C62U, for which the yeast fitness is not above 0.5. Consider C22U A36C A69C, for which the yeast fitness was not above 0.5. For A14G A37G, the yeast fitness was determined as 0.718. As to C30U G52C, the yeast fitness turned out to be 0.593. In the case of A20G G44A, the yeast fitness came out at 0.962. On to C61G G63A A70U, for which the yeast fitness worked out at 0.562. As to C4G A43C C55A A57C, the yeast fitness is not above 0.5. Turning to C4A G23A A40C, the yeast fitness is not above 0.5. U7C U8A C62U: the yeast fitness was not above 0.5. To U7A A69C belongs 0.794; to G9A A42U U59A G67C, not above 0.5; to C29A A57U, not above 0.5.

As to G6A A14U, the yeast fitness amounted to 0.663. With A36G U47A, the yeast fitness was 0.789.

Consider U2G C4G C11A, for which the yeast fitness is not above 0.5. In the case of A15G C24G C49U, the yeast fitness came out at 0.541. As for U19A C22U A40U G51C, the yeast fitness was not above 0.5.

For the variant A20U C61U, the yeast fitness came to 0.836. Take U2G C22U U32C A43C G50C: the yeast fitness was not above 0.5. For G10C A14U U19A C22U C49U C66U, the yeast fitness is not above 0.5. With G38A A69C, the yeast fitness came to 0.847. Then U32C G56A, with 1.07; and G18A C24G C66U, with not above 0.5; and C30U C34G A40C C49G, with not above 0.5. Then C4U C24U A36C C61G, with not above 0.5. As for C24G G38C, the yeast fitness stood at 0.566. Consider C27U A45G U64A, for which the yeast fitness was 0.553.

For G17A C61G, the yeast fitness turned out to be 0.573. Turning to C31G A45U C49G A70U, the yeast fitness is not above 0.5. For C4A U13A G18A G52A C55G A69U, the yeast fitness is not above 0.5. Consider C30U C60A A70C, for which the yeast fitness was not above 0.5. For the variant U8C C61U, the yeast fitness was determined as 0.942. For C5A U26A A40G G58C G67U, the yeast fitness came out at 0.56. Take C5G G10A C30U A42C A70G: the yeast fitness is not above 0.5. For G39A U53A C62G C66U, the yeast fitness was not above 0.5. U2G G25U C49U A65G: the yeast fitness was 0.64. On to U19A C49A U54G U59A G63C A69G, for which the yeast fitness was not above 0.5.

On to C29A C31U C34A A36G G56C, for which the yeast fitness is not above 0.5.

C27U G41C A65C: the yeast fitness is 0.588.

In the case of C30U U35C A37G C55A A65G, the yeast fitness was not above 0.5. Then A14U C29A C49A A69U, with not above 0.5. Turning to A37U A70U, the yeast fitness came out at 0.655. Then A14U C22A, with 0.668; and C4G A14G C31A, with 0.528.

For the variant C4A C24A G51C, the yeast fitness was determined as 0.595.

For C5G U28A A40C, the yeast fitness amounted to 0.581. As to C4A, the yeast fitness amounted to 0.998. Turning to A14G C22A C27A C29U A42C A70C, the yeast fitness was not above 0.5. For C31A A42G C49G C62U, the yeast fitness is not above 0.5. For U2A A20G G67A, the yeast fitness is 0.584. Then C5A G23C C62U A69U, with not above 0.5; and G12C C34U G44A G52A, with not above 0.5.

As to A15U A65C G67A, the yeast fitness is not above 0.5. Then C24U C29A A36G C55G A70C, with not above 0.5.

Regarding U8C G12A G48C, the yeast fitness stood at 0.675. A57U A70U: the yeast fitness worked out at 0.69.

Turning to C34A A40C, the yeast fitness was determined as 0.747. Turning to U2G U35A U54G, the yeast fitness was not above 0.5. Then C11U A14G U16G C24G U26C U47G G50C C66A, with not above 0.5; and A21C A40U A45G A65C, with 0.547; and A36C C49U C55U C60U, with not above 0.5.

Take C31G G63C A65C: the yeast fitness was not above 0.5. Then C30U G50C U59A, with not above 0.5; and C4U A45U G68C, with 0.7; and C5U U32A C66U, with 0.578. Consider U16A C22U U26C U54G C66A, for which the yeast fitness worked out at 0.58. To C5U A14C A42U belongs not above 0.5.

Take A43C G56A C61A: the yeast fitness turned out to be 0.525. Take U2G A21C C22G A45U G63C: the yeast fitness is not above 0.5. Take U2A C5G G25A C66U: the yeast fitness came to 0.532.

In the case of G44C A70C, the yeast fitness was 0.927. For C4U A15C C34A G63C, the yeast fitness was not above 0.5.

U7G C27G C30A C62G: the yeast fitness was not above 0.5. In the case of C27A A45U G52A, the yeast fitness is not above 0.5. Consider A43U C55A A65U, for which the yeast fitness came out at 0.515. To U13A G50A belongs 0.806; to U3C G25U U59C A69C, 0.531. Then A21C C29G, with 0.622; and C4U G6A C34A A70C, with not above 0.5; and C33U C61G G68C, with not above 0.5. Regarding C46U G51A, the yeast fitness stood at 1.02. U13C A21G C31G A45G: the yeast fitness stood at 0.619. Then G9C C55G C66A, with not above 0.5; and U2A C4U A57U, with not above 0.5; and G52A C55G A57U, with not above 0.5. With A15C G23C C60U, the yeast fitness is not above 0.5.

As to A21G C29U A37U G63C, the yeast fitness is not above 0.5. For G17C A20G A57G C62U, the yeast fitness is not above 0.5. As to U28G C46A C61G, the yeast fitness was not above 0.5.

Regarding A43U C55A A65U A70G, the yeast fitness was 0.56.

G6C C46G C62U C66U: the yeast fitness was found to be 0.533. With C31G U53C, the yeast fitness was found to be 0.662. Consider U35C C61G A69G, for which the yeast fitness was not above 0.5. Then C27U C33A A37U A57G, with not above 0.5. For U28C C31U G50C C55U C60G G63A C66U, the yeast fitness was not above 0.5. For G41A G48C, the yeast fitness turned out to be 0.772. Regarding U16A C55A A69C, the yeast fitness is not above 0.5. Then A14U C34G A37C A57C, with not above 0.5; and C5A C30U G52A, with not above 0.5; and C55G A57C C61A C66U, with 0.544. Regarding U13A C22G G25C C27U C30G C55A, the yeast fitness was not above 0.5. Regarding U7C U53G, the yeast fitness was not above 0.5. For G12C C22G G25C G48A, the yeast fitness is 0.915.

With C5A C22G C31G, the yeast fitness was not above 0.5.

Regarding G12A A57G, the yeast fitness came out at 0.909.
